Measurements as given in ChEMBL document CHEMBL1123812, “Pyrroloisoquinoline antidepressants. 2. In-depth exploration of structure-activity relationships” (J Med Chem, 1987).
Activity calls are given as the source filed them.

Key:
[1] = biological target: T1, Adrenergic receptor alpha-1 (Rattus norvegicus, UniProt P15823+P23944+P43140); experiment: Binding affinity towards alpha-1 adrenergic receptor; type: protein assay
T1 sequence (P15823 whole entry): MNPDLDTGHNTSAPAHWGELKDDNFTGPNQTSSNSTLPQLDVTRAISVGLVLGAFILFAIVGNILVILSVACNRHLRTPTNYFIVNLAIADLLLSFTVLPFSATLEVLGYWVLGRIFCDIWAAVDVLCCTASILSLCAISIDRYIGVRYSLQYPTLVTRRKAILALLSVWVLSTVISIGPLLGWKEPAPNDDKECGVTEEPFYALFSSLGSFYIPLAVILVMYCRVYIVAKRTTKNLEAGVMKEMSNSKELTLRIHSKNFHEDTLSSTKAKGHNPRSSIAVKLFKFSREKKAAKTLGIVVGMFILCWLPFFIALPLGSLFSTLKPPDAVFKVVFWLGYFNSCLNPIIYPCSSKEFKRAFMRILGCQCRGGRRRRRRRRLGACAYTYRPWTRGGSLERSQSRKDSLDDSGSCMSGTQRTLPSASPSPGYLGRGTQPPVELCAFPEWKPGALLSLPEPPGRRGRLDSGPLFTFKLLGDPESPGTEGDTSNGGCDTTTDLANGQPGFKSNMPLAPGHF
T1 sequence (P23944 whole entry): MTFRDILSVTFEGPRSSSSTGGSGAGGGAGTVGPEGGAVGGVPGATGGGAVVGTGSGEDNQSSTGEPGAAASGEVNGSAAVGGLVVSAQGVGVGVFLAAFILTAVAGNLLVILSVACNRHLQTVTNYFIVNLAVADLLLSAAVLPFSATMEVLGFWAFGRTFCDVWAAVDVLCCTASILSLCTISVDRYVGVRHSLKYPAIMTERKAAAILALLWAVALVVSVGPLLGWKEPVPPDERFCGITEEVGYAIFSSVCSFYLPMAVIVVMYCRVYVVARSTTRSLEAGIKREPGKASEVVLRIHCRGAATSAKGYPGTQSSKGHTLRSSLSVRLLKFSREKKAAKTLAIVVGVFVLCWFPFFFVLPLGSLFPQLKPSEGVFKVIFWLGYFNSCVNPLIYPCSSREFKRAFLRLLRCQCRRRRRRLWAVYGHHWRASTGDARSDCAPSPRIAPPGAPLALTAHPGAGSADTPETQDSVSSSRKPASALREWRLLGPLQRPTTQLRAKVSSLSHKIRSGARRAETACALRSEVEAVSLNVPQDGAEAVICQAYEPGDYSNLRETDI
T1 sequence (P43140 whole entry): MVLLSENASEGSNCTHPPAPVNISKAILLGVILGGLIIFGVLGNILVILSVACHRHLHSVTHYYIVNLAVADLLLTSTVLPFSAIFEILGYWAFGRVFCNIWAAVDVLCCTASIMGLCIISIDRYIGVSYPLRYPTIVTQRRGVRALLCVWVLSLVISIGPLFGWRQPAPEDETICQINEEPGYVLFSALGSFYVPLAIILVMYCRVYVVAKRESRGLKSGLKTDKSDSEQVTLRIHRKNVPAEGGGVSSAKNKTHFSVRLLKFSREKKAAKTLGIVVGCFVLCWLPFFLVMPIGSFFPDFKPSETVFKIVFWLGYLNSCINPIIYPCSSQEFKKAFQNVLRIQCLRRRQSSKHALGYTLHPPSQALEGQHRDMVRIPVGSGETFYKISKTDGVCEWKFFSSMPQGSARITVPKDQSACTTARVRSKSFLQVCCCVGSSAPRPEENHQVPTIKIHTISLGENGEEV

[2] = biological target: Serotonin 2 (5-HT2) receptor (Rattus norvegicus, UniProt P30994+P08909+P14842); experiment: Binding affinity towards 5-hydroxytryptamine 2 receptor; type: protein assay
[3] = biological target: Serotonin 1 (5-HT1) receptor (Rattus norvegicus, UniProt P28564+P30940+P19327+P28565); experiment: Binding affinity towards serotonin S1 receptor; type: protein assay
Method in brief: (§1)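 Rat brain crude synaptic membranes in 20 mM NaHEPES pH 7.5. Ligands: α1 cortex […] 0.4 nM, nonspecific with (-)-NE 100 μM, 30 min at 25 °C. […] D2 striatum [3H]spiperone 0.05 nM with (+)-butaclamol 1 μM, 45 min at 37 °C. S1 cortex [3H]5-HT 1 nM plus glutathione and MgCl2, with 5-HT 10 μM, 20 min at 37 °C. […] Samples filtered on GF/B and counted.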

[4] = biological target: Sodium-dependent serotonin transporter (Rattus norvegicus) (UniProt P31652); experiment: Ability to inhibit the uptake of [3H]- serotonin(5-HT) 0.1 uM concentration at rat brain synaptosomes; type: functional, subcellular
Method in brief: (§2)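 Male Wistar rat brain synaptosomes (P2 fraction): hypothalamus for NE, striatum for DA, cerebral cortex for 5-HT. Buffer is Tris- or HEPES-buffered salt medium with glucose, ascorbate and nialamide, pH 7.4 at 37 °C. Preincubated 10 min at 37 °C with compound. Uptake started with [3H]NE 100–300 nM, [3H]DA 50–300 nM or [3H]5-HT 100–200 nM, incubated 3 min (DA) or 6–10 min (NE, 5-HT). Blanks held on ice. Filtered, counted by scintillation.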

[5] = species on record: Mus musculus; experiment: Gross behavioral effects ascertained in mice; W indicates weak stimulant or depressant activity of little significance.; type: functional, organism-based
Method in brief: (§3)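 Male Swiss Webster mice, 18–24 g, three per dose, given ip doses of 1, 3, 10, 30, 100 and 300 mg/kg. Observed for gross behavior and held for 4 days. Scored as weak (W), stimulant (S), depressant (D) or convulsant (C).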

[6] = system: Mus musculus; experiment: Ability to antagonise intraperitoneal dose; inactive (<10% antagonism) at 30 mgjkg is represented as I-30.; type: functional, organism-based
Method in brief: (§4)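 Nonfasted male Swiss Webster mice, 18–24 g, ten per dose level and in saline controls. Test compound given ip 30 min before tetrabenazine 32 mg/kg ip; dose expressed as free base. Motor activity and ptosis scored. Control response ≤90% corrected by Abbott's formula.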

[7] = biological target: Norepinephrine transporter (Rattus norvegicus) (UniProt Q9WTR4); experiment: Ability to inhibit the uptake of [3H]norepinephrine (NE) 0.1 uM concentration at rat brain synaptosomes; type: functional, subcellular; method in brief: as §2
[8] = biological target: Sodium-dependent dopamine transporter (Rattus norvegicus) (UniProt P23977); experiment: Ability to inhibit the uptake of [3H]dopamine (DA) 0.1 uM concentration at rat brain synaptosomes; type: functional, subcellular; method in brief: as §2
[9] = biological target: Norepinephrine transporter (Rattus norvegicus, UniProt Q9WTR4); experiment: Inhibition of uptake of tritiated norepinephrine (NE) in rat synaptosomes; type: subcellular, Brain
[10] = biological target: D(2) dopamine receptor (Rattus norvegicus) (UniProt P61169); experiment: Binding affinity towards dopamine receptor D2 at 1.0 uM concentration; method in brief: as §1
[11] = biological target: Serotonin 1 (5-HT1) receptor (Rattus norvegicus) (UniProt P28564+P30940+P19327+P28565); experiment: Binding affinity towards serotonin S1 receptor at 1.0 uM; type: protein assay; method in brief: as §1
[12] = species on record: Mus musculus; experiment: Antagonism of tetrabenazine (TBZ)-induced depression in mice measured for ptosis; type: functional; settings: Mus musculus; read-out: ED50; method in brief: as §4
[13] = species on record: Mus musculus; experiment: Antagonism of tetrabenazine (TBZ)-induced depression measured in mice by motor activity; type: functional; settings: Mus musculus; read-out: ED50; method in brief: as §4
[14] = biological target: Sodium-dependent dopamine transporter (Rattus norvegicus, UniProt P23977); experiment: Inhibition of the uptake of tritiated dopamine (DA) in rat synaptosomes; type: subcellular, Brain
[15] = biological target: Serotonin 2 (5-HT2) receptor (Rattus norvegicus) (UniProt P30994+P08909+P14842); experiment: Binding affinity towards 5-hydroxytryptamine 2 receptor at 1.0 uM concentration; type: protein assay; method in brief: as §1
[16] = biological target: Adrenergic receptor alpha-2 (Rattus norvegicus) (UniProt P22086+P19328+P22909); experiment: Binding affinity towards alpha-2 adrenergic receptor at 1.0 uM concentration; type: protein assay
[17] = biological target: Muscarinic acetylcholine receptor (Rattus norvegicus) (UniProt P08482+P08483+P08485+P08911+P10980); experiment: Binding affinity towards Muscarinic acetylcholine receptor at 1.0 uM concentration; type: protein assay
[18] = biological target: Adrenergic receptor alpha-1 (Rattus norvegicus) (UniProt P15823+P23944+P43140); experiment: Binding affinity towards alpha-1 adrenergic receptor at 1.0 uM concentration; type: protein assay; method in brief: as §1
[19] = species on record: Mus musculus; experiment: Gross behavioral effects ascertained in mice; S indicates significant stimulant properties.; type: functional, organism-based; method in brief: as §3
[20] = biological target: Sodium-dependent dopamine transporter (Rattus norvegicus) (UniProt P23977); experiment: Inhibition of tritiated dopamine (DA) uptake at 0.1 uM concentration; type: functional; method in brief: as §2
[21] = species on record: Rattus norvegicus; experiment: Ability to inhibit the uptake of tritiated norepinephrine (NE) at 0.1 uM concentration; type: functional; method in brief: as §2
[22] = biological target: Sodium-dependent serotonin transporter (Rattus norvegicus) (UniProt P31652); experiment: Inhibition of tritiated serotonin(5-HT) uptake at 0.1 uM concentration; type: functional; method in brief: as §2

Chain of Serotonin 2 (5-HT2) receptor (Rattus norvegicus) (P08909 whole entry, looked up): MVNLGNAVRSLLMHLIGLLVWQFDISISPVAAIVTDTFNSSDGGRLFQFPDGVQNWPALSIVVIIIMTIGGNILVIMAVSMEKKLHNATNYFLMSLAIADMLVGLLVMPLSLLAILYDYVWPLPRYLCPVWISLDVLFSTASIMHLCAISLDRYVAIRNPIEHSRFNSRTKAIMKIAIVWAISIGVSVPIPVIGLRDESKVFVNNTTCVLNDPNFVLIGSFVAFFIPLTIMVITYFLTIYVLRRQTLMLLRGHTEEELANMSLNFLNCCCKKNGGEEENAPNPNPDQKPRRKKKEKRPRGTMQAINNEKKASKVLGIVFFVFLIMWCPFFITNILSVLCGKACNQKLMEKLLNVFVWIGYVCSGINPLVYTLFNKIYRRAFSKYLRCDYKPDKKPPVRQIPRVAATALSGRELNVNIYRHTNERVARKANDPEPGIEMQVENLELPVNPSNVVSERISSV
Chain of Serotonin 2 (5-HT2) receptor (Rattus norvegicus) (P14842 whole entry, looked up): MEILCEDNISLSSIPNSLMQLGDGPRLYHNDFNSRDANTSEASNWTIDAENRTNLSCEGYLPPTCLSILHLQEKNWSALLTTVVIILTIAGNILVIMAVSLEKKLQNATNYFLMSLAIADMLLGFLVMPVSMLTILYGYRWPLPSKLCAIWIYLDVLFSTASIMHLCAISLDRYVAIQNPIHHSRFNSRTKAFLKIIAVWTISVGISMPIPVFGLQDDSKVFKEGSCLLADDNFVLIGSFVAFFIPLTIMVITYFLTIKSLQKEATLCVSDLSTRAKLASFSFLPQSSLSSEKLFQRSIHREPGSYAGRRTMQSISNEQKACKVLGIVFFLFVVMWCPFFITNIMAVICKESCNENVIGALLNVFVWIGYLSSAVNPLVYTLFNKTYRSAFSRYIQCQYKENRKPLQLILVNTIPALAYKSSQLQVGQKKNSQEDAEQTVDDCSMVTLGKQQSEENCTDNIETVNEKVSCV
Chain of Serotonin 2 (5-HT2) receptor (Rattus norvegicus) (P30994 whole entry, looked up): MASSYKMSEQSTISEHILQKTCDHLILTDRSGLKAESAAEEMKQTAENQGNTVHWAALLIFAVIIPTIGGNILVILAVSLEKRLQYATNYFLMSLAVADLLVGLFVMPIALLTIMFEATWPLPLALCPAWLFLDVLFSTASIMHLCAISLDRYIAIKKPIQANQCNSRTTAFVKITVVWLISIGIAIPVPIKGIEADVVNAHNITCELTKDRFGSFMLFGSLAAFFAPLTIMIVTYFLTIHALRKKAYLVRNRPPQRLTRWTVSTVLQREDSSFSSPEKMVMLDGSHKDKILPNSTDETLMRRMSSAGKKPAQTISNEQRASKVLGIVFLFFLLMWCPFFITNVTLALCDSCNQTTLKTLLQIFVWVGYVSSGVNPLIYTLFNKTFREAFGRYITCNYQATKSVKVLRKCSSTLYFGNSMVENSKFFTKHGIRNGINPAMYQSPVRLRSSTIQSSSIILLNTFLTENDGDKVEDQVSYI
Chain of Sodium-dependent serotonin transporter (Rattus norvegicus) (P31652 whole entry): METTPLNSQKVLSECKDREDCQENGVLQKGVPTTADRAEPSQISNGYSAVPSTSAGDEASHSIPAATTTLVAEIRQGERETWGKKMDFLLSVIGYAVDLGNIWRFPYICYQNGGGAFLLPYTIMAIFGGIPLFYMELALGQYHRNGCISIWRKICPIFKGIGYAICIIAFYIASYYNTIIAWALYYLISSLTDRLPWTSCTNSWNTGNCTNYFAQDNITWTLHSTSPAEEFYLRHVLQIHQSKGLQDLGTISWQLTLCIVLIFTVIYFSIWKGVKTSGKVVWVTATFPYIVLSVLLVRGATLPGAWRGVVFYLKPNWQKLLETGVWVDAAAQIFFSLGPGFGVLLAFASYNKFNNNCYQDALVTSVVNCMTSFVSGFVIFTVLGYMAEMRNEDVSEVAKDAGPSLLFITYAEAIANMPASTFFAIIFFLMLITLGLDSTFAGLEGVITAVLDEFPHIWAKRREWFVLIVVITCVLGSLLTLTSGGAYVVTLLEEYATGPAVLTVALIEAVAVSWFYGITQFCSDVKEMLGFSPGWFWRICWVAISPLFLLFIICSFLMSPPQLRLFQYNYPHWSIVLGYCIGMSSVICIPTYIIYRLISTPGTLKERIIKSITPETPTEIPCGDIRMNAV
Chain of D(2) dopamine receptor (Rattus norvegicus) (P61169 whole entry): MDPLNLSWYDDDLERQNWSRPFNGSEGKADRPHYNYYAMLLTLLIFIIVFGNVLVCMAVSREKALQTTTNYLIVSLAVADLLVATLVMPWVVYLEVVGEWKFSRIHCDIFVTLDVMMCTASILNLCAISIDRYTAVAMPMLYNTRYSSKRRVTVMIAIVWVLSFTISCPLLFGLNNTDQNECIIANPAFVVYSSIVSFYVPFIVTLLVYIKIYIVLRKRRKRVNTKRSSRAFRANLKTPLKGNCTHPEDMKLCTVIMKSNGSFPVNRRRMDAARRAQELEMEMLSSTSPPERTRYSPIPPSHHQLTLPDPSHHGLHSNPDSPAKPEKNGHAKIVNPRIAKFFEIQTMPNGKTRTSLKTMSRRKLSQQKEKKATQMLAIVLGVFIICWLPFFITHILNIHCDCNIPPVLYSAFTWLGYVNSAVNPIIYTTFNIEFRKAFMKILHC
Chain of Sodium-dependent dopamine transporter (P23977 whole entry): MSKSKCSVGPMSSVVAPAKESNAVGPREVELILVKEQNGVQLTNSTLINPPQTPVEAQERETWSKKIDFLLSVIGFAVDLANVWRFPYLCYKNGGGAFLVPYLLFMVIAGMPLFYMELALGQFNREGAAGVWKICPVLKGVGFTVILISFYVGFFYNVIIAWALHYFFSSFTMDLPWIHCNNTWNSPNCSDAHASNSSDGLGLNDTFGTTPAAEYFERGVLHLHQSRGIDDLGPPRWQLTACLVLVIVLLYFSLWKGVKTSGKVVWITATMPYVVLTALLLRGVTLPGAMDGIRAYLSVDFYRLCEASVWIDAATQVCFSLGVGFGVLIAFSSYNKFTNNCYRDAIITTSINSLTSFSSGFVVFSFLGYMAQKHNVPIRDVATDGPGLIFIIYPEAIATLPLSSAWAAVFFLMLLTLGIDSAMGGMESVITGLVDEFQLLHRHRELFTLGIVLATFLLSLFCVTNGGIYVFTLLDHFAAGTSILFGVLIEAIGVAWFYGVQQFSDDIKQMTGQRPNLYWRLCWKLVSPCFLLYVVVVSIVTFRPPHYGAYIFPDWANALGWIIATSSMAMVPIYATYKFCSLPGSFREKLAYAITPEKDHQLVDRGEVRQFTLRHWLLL
Chain of Sodium-dependent dopamine transporter (Rattus norvegicus) (P23977 whole entry): as above
Chain of Norepinephrine transporter (Rattus norvegicus) (Q9WTR4 as listed by the source): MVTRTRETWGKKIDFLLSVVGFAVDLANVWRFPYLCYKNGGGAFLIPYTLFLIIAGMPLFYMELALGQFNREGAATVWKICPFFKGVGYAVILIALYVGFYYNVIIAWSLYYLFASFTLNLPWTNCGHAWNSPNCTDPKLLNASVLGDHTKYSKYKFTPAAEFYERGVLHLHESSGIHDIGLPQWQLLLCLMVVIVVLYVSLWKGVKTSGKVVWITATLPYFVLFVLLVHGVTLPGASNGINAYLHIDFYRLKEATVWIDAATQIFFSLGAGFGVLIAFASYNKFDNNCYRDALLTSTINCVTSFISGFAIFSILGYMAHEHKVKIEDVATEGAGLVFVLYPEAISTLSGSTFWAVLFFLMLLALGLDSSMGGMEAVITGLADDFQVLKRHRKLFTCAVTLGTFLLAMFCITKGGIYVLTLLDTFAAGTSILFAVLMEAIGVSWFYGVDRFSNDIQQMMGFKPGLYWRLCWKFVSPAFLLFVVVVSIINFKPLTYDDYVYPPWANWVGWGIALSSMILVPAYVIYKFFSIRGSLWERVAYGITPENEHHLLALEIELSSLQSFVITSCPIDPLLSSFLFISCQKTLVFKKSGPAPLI
Chain of Norepinephrine transporter (Q9WTR4 whole entry): as the sequence (Q9WTR4 as listed by the source) above

SMILES	Ki [1] [µM]	Ki [2] [µM]	Ki [3] [µM]	behavior [5]	inhibition [10] [%]	inhibition [11] [%]	ED50 [12] [mg/kg]	ED50 [13] [mg/kg]	inhibition [15] [%]	further results
CSc1ccc([C@@H]2CN3CCC[C@@H]3c3ccccc32)cc1 (stereo in doubt; (-)-48b)	0.213	0.939	0.775							
FC(F)(F)c1cccc([C@@H]2CN3CCC[C@H]3c3ccccc32)c1	0.086	0.029		Partial stimulant						inhibition [4]: 9%; ED50 [6]: inactive; inhibition [7]: 23%; inhibition [8]: 8%
Br.COc1cc([C@@H]2CN3CCC[C@@H]3c3ccccc32)cc(OC)c1OC	0.029			Partial stimulant	17	31	2.5	> 60	2	Ki [9]: 0.164 µM; Ki [14]: ~2 µM
CSc1ccc([C@@H]2CN3CCC[C@@H]3c3ccccc32)cc1 (stereo in doubt; 48b)	0.314	0.208	1.03				0.3	> 30		
Br.Clc1ccc([C@@H]2CN3CCC[C@@H]3c3ccccc32)cc1					35		0.34	0.55	59	inhibition [16]: 35%; inhibition [17]: 0%; inhibition [18]: 61%; behavior [19]: Stimulant
c1ccc([C@@H]2CN3CCC[C@@H]3c3ccccc32)cc1 (stereo in doubt; (-)-7b)				Partial stimulant	14				58	
COc1ccccc1[C@@H]1CN2CCC[C@@H]2c2ccccc21				Partial stimulant		45	~0.3	~0.6	74	
Br.Clc1ccccc1[C@@H]1CN2CCC[C@@H]2c2ccccc21 (stereo in doubt; (+)-24b)	0.15		9.2							Ki [14]: 0.0175 µM
CN1CCc2cc(Cl)c(O)cc2[C@@H](c2ccccc2)C1 [SCH-23390]		0.013			53	75				inhibition [18]: 65%
Br.Clc1ccccc1[C@@H]1CN2CCC[C@@H]2c2ccccc21 (stereo in doubt; (-)-24b)	0.62		2.7							Ki [14]: 0.775 µM
Br.Clc1ccccc1[C@@H]1CN2CCC[C@H]2c2ccccc21	0.041			Partial stimulant	54		2.5	> 30	10	inhibition [20]: 9%; Inhibition [21]: 41%; inhibition [22]: 19%
Br.Nc1ccc([C@@H]2CN3CCC[C@H]3c3ccccc32)cc1		0.029			16	36	0.2	1		inhibition [4]: 17%; inhibition [7]: 89%; inhibition [18]: 69%; inhibition [8]: 77%
